ChEMBL document CHEMBL4007470, “Discovery of a 2'-fluoro-2'-C-methyl C-nucleotide HCV polymerase inhibitor and a phosphoramidate prodrug with favorable properties” (Bioorg Med Chem Lett, 2017)

What was measured:
Hepatitis C virus [1] = experiment: Antiviral activity against HCV genotype 4a infected in human HuH7 cells by luciferase reporter gene assay; type: functional, cell-based, Hepacivirus hominis; settings: Hepatitis C virus, genotype 4a, Huh-7
Hepatitis C virus [2] = experiment: Antiviral activity against HCV genotype 1a infected in human HuH7 cells by luciferase reporter gene assay; type: functional, cell-based, Hepacivirus hominis, subtype 1a; settings: Hepatitis C virus, subtype 1a, Huh-7
Hepatitis C virus [3] = experiment: Antiviral activity against HCV genotype 1b infected in human HuH7 cells by luciferase reporter gene assay; type: functional, cell-based, Hepacivirus hominis; settings: Hepatitis C virus, genotype 1b, Huh-7
How it was run: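 Luciferase-reporter genotype 1b subgenomic replicon in Huh-7 cells; EC50 is concentration giving 50% inhibition. Values are averages of at least three repeats.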

SMILES | EC50 (Hepatitis C virus [1]) [µM] | EC50 (Hepatitis C virus [2]) [µM] | EC50 (Hepatitis C virus [3]) [µM]
CCOC(=O)CC[C@H](NP(=O)(OC[C@H]1O[C@@H](c2cnc3c(N)ncnn23)[C@](C)(F)[C@@H]1O)Oc1ccccc1)C(=O)OCC (stereo not given in full) | 0.83 | 1.2 | 3.4
CCC[C@H](NP(=O)(OC[C@H]1O[C@@H](c2cnc3c(N)ncnn23)[C@](C)(F)[C@@H]1O)Oc1ccccc1)C(=O)OCC (stereo not given in full) | 0.27 | 0.39 | 0.65
CC[C@H](C)OC(=O)[C@H](C)NP(=O)(OC[C@H]1O[C@@H](c2cnc3c(N)ncnn23)[C@](C)(F)[C@@H]1O)Oc1ccccc1 (stereo not given in full) | 0.46 | 0.81 | 0.67
CCOC(=O)[C@@H](NP(=O)(OC[C@H]1O[C@@H](c2cnc3c(N)ncnn23)[C@](C)(F)[C@@H]1O)Oc1ccccc1)C(C)(C)C (stereo not given in full) | > 88 | > 88 | > 88
CC(C)OC(=O)C1(NP(=O)(OC[C@H]2O[C@@H](c3cnc4c(N)ncnn34)[C@](C)(F)[C@@H]2O)Oc2ccccc2)CCOCC1 (stereo not given in full) | 7 | 14.4 | 29.1
CC[C@H](C)OC(=O)C1(NP(=O)(OC[C@H]2O[C@@H](c3cnc4c(N)ncnn34)[C@](C)(F)[C@@H]2O)Oc2ccccc2)CCC1 (stereo not given in full) | 2.1 | 18.8 | 16.1
CC[C@@H](C)OC(=O)C1(NP(=O)(OC[C@H]2O[C@@H](c3cnc4c(N)ncnn34)[C@](C)(F)[C@@H]2O)Oc2ccccc2)CCC1 (stereo not given in full) | 0.35 | 6.4 | > 88
CC[C@H](C)OC(=O)[C@@H](C)NP(=O)(OC[C@H]1O[C@@H](c2cnc3c(N)ncnn23)[C@](C)(F)[C@@H]1O)Oc1ccccc1 (stereo not given in full) | 2.1 | 7.9 | 7.3
CC(C)OC(=O)[C@@H](NP(=O)(OC[C@H]1O[C@@H](c2cnc3c(N)ncnn23)[C@](C)(F)[C@@H]1O)Oc1ccccc1)C(C)C (stereo not given in full) | > 88 | > 88 | > 88
CCOC(=O)[C@H](CCCCNC(C)=O)NP(=O)(OC[C@H]1O[C@@H](c2cnc3c(N)ncnn23)[C@](C)(F)[C@@H]1O)Oc1ccccc1 (stereo not given in full) | 86.2 | 60.5 | > 88
CC[C@@H](C)OC(=O)[C@H](C)NP(=O)(OC[C@H]1O[C@@H](c2cnc3c(N)ncnn23)[C@](C)(F)[C@@H]1O)Oc1ccccc1 (stereo not given in full) | 0.37 | 0.53 | 0.56
CC(C)OC(=O)C1(NP(=O)(OC[C@H]2O[C@@H](c3cnc4c(N)ncnn34)[C@](C)(F)[C@@H]2O)Oc2ccccc2)CCCCC1 (stereo not given in full) | – | 68.3 | 83.7
CCOC(=O)[C@H](Cc1ccccc1)NP(=O)(OC[C@H]1O[C@@H](c2cnc3c(N)ncnn23)[C@](C)(F)[C@@H]1O)Oc1ccccc1 (stereo not given in full) | – | 1.7 | 2.2
CC(C)(C)COC(=O)C1(NP(=O)(OC[C@H]2O[C@@H](c3cnc4c(N)ncnn34)[C@](C)(F)[C@@H]2O)Oc2ccccc2)CCC1 (stereo not given in full) | 77.8 | 72.4 | > 88
CC(C)(C)COC(=O)C(C)(C)NP(=O)(OC[C@H]1O[C@@H](c2cnc3c(N)ncnn23)[C@](C)(F)[C@@H]1O)Oc1ccccc1 (stereo not given in full) | 4.3 | 6.2 | 20.3
COCCOC(=O)C(C)(C)NP(=O)(OC[C@H]1O[C@@H](c2cnc3c(N)ncnn23)[C@](C)(F)[C@@H]1O)Oc1ccccc1 (stereo not given in full) | 0.82 | 4.3 | 6.2
CCOC(=O)C[C@H](NP(=O)(OC[C@H]1O[C@@H](c2cnc3c(N)ncnn23)[C@](C)(F)[C@@H]1O)Oc1ccccc1)C(=O)OCC (stereo not given in full) | 2.3 | 3.3 | 8.6
CCOC(=O)[C@@H](NP(=O)(OC[C@H]1O[C@@H](c2cnc3c(N)ncnn23)[C@](C)(F)[C@@H]1O)Oc1ccccc1)C(C)C (stereo not given in full) | 11.2 | 35.2 | 37.6
CCOC(=O)[C@H](CCCCN)NP(=O)(OC[C@H]1O[C@@H](c2cnc3c(N)ncnn23)[C@](C)(F)[C@@H]1O)Oc1ccccc1 (stereo not given in full) | 62.5 | > 88 | > 88
